pIC50, pKi: −log10 of the molar value. The source made the active and inactive calls. No cut-off for these calls is given here.
What was measured:
[1] = biological target: Cholinesterase (Equus caballus) (UniProt P81908); experiment: Inhibition of equine serum BuChE at 10 uM pre-incubated for 5 mins before butyrylthiocholine iodide substrate by Ellman' method
Outline: (§1)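 Ellman assay in 96-well format: 0.3 mM DTNB in phosphate buffer pH 7.4, compound in DMSO, and enzyme (human erythrocyte AChE or equine serum BuChE, 0.05 U final) preincubated 5 min at 25 °C. Started with 10 mM acetyl- or butyrylthiocholine iodide; A412 followed every minute for 10 min, substrate-free blank.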

[2] = biological target: T1, Acetylcholinesterase (Homo sapiens, UniProt P22303); experiment: Inhibition of human erythrocyte AChE at 10 uM pre-incubated for 5 mins before acetylthiocholine iodide substrate by Ellman' method; outline: as §1
T1 sequence (P22303 whole entry): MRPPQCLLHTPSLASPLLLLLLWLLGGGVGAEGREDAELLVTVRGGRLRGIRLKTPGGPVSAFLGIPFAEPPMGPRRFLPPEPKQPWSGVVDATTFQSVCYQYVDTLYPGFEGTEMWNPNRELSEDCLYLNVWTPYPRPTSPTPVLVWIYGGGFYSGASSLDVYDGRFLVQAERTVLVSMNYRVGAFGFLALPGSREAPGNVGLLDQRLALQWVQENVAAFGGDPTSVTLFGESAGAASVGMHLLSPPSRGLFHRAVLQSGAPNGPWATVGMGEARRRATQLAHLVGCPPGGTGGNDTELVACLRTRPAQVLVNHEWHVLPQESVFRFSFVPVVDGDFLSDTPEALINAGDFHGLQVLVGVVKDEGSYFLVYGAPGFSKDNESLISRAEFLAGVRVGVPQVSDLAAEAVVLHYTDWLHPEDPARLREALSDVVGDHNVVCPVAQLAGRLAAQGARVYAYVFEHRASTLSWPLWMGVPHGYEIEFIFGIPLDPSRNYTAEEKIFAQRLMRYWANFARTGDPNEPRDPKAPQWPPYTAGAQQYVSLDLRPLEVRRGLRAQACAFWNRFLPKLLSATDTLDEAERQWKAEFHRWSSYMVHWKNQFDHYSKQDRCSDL

[3] = biological target: 5-hydroxytryptamine receptor 4 (Cavia porcellus, UniProt O70528); experiment: Displacement of [3H]GR113808 from 5-HT4R in guinea pig brain membranes incubated for 30 mins by radioligand binding assay; format: cell membranes, Membrane
Chain of 5-hydroxytryptamine receptor 4 (O70528 whole entry): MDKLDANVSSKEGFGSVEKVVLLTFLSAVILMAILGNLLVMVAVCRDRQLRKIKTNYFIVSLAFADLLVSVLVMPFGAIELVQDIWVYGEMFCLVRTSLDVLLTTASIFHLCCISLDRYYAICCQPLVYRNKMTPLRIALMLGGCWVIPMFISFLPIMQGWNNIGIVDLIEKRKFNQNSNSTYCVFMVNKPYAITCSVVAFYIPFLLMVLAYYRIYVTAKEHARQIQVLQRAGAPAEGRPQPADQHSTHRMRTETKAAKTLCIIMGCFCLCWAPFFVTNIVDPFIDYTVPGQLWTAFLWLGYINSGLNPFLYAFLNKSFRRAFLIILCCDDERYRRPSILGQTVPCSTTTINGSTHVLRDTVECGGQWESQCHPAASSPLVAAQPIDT

[4] = biological target: Cholinesterase (Equus caballus, UniProt P81908); experiment: Inhibition of equine serum BuChE pre-incubated for 5 mins before butyrylthiocholine iodide substrate by Ellman' method; outline: as §1
Chain of Cholinesterase (P81908 whole entry): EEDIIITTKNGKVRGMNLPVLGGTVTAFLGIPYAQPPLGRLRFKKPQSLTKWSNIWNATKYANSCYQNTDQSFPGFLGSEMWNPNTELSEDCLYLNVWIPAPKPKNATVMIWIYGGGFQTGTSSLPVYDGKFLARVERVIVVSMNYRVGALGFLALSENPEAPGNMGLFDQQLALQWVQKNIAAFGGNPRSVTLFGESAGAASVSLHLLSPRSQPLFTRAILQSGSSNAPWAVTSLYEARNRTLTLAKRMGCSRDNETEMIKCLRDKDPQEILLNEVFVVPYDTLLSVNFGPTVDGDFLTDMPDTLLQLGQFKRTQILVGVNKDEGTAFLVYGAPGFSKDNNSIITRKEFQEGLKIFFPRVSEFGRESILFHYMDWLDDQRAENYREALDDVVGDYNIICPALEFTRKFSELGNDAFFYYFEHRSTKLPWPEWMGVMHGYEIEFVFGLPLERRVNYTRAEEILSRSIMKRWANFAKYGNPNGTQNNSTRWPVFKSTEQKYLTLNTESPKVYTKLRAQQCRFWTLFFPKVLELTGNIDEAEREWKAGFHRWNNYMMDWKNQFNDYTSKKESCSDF

[5] = tested on: Mus musculus; experiment: Toxicity in NMRI mouse assessed as induction of sleep at 10 mg/kg, ip; format: organism-based; design: dose 10 mg/kg, route intraperitoneal; conditions: in vivo
Outline: (§2)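 Mice in groups of four received graded IP doses of […]. Behavioural and neurological changes (hypo- or hyperactivity, ataxia, tremors, convulsion, etc.) were scored by standardized observation at 30 min, 3 h and 24 h against controls.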

[6] = tested on: Mus musculus; experiment: Toxicity in NMRI mouse assessed as induction of hypoactivity at 10 mg/kg, ip; format: organism-based; design: dose 10 mg/kg, route intraperitoneal; conditions: in vivo; outline: as §2
[7] = tested on: Mus musculus; experiment: Toxicity in NMRI mouse assessed as induction of ataxia at 10 mg/kg, ip; format: organism-based; design: dose 10 mg/kg, route intraperitoneal; conditions: in vivo; outline: as §2
[8] = tested on: Mus musculus; experiment: Antiamnesic activity in NMRI mouse assessed as reversal of scopolamine-induced spontaneous alteration deficit at 1 mg/kg, ip by Y maze test; format: functional, organism-based; design: dose 1 mg/kg
[9] = biological target: 5-hydroxytryptamine receptor 4 (Homo sapiens) (UniProt Q13639); experiment: Displacement of [3H]GR113808 from human 5-HT4R at 1 uM by radioligand binding assay
Chain of 5-hydroxytryptamine receptor 4 (Homo sapiens) (Q13639 whole entry): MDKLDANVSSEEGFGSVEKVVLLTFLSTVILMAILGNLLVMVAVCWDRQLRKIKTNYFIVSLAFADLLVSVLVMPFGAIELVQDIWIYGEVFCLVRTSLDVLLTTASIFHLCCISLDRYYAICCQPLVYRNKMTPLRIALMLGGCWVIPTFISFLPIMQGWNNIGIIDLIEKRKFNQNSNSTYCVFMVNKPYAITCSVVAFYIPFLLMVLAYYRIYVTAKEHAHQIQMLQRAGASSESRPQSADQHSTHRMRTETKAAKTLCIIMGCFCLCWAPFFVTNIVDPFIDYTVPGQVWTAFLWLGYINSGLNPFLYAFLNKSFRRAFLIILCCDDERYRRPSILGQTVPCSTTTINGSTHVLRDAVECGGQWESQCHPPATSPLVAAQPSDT
Outline: (§3)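 Recombinant human 5-HT4 membranes, 2.5 μg protein, incubated in duplicate with 0.2 nM [3H]GR113808 in 25 mM Tris pH 7.4 for 60 min at 25 °C, with or without drug at 10−6 or 10−8 M. Filtered on PEI-presoaked GF/C filters, washed with ice-cold buffer. Nonspecific binding with 30 μM serotonin. Read-out is % inhibition of binding.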

[10] = biological target: 5-hydroxytryptamine receptor 4 (Homo sapiens) (UniProt Q13639); experiment: Agonist activity at HA-tagged 5-HT4R (unknown origin) expressed in COS7 cells assessed as cAMP accumulation by HTRF assay; format: functional, cell-based; design: concentration or dose not given beside the values; conditions: COS-7
[11] = biological target: 5-hydroxytryptamine receptor 4 (Homo sapiens) (UniProt Q13639); experiment: Displacement of [3H]GR113808 from human 5-HT4R at 10 nM by radioligand binding assay; outline: as §3
[12] = biological target: T1, Acetylcholinesterase; experiment: Inhibition of human erythrocyte AChE pre-incubated for 5 mins before acetylthiocholine iodide substrate by Ellman' method
[13] = tested on: Mus musculus; experiment: Antidepressant-like activity in NMRI mouse assessed as reduction in immobility time at 0.3 mg/kg, ip administered 30 mins before test; format: functional, organism-based; design: dose 0.3 mg/kg
Outline: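 Male NMRI mice given drug in 0.9% NaCl IP 30 min before the test, not pretested. Each mouse swam 6 min in a 12 cm diameter cylinder, water 13 cm deep at 23−24 °C. Immobility was scored over the last 4 min. n = 10−12, SNK test versus NaCl.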

[14] = biological target: 5-hydroxytryptamine receptor 4 (Homo sapiens) (UniProt Q13639); experiment: Activity at 5-HT4R (unknown origin) expressed in COS7 cells assessed as increase in sAPPalpha release relative to 5-HT; format: cell-based; conditions: COS-7
[15] = tested on: Mus musculus; experiment: Toxicity in NMRI mouse assessed as effect on spontaneous locomotor activity at 10 mg/kg, ip dosed 30 mins before placing mouse in actimeter; format: organism-based; design: dose 10 mg/kg, route intraperitoneal; conditions: in vivo, 0.5 h
Outline: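 Adult male NMRI mice were dosed IP 30 min before being placed individually in an infrared actimeter. Beam interruptions were counted over 30 min. Mean ± SD, n = 9–10, SNK test versus NaCl.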

[16] = Toxicity in ip dosed NMRI mouse; format: organism-based; conditions: in vivo
[17] = tested on: Mus musculus; experiment: Toxicity in NMRI mouse assessed as induction of passivity at 100 mg/kg, ip; format: organism-based; design: dose 100 mg/kg, route intraperitoneal; conditions: in vivo; outline: as §2
[18] = tested on: Mus musculus; experiment: Increase in sAPPalpha level in C57BL/6 mouse CSF at 1 mg/kg, ip measured after 90 mins by ELISA method; format: functional, organism-based; design: dose 1 mg/kg
Outline: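 Wild-type C57BL/6 mice, 2 months old, n = 7/group. Single IP injection of vehicle (0.9% NaCl, 0.2% DMSO) or drug. After 90 min, CSF was taken from the cisterna magna under anesthesia, frozen at −80 °C and heated at 60 °C for 5 min. sAPPα measured by mouse/rat ELISA read at 620/450 nm. Unpaired t test.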

[19] = tested on: Mus musculus; experiment: Toxicity in NMRI mouse assessed as toxic symptoms at 1 to 10 mg/kg, ip; format: organism-based; design: dose 1-10 mg/kg, route intraperitoneal; conditions: in vivo; outline: as §2
[20] = tested on: Mus musculus; experiment: Toxicity in NMRI mouse assessed as induction of hypoactivity at 100 mg/kg, ip; format: organism-based; design: dose 100 mg/kg, route intraperitoneal; conditions: in vivo; outline: as §2
[21] = tested on: Mus musculus; experiment: Antiamnesic activity in NMRI mouse assessed as reversal of scopolamine-induced spontaneous alteration deficit at 0.3 mg/kg, ip by Y maze test; format: functional, organism-based; design: dose 0.3 mg/kg
Outline: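 Male NMRI mice, 3 months old, 35−40 g. Scopolamine 0.5 mg/kg SC 30 min before the Y-maze test; test drug in 0.9% NaCl IP 30 min before. Spontaneous alternation = actual/possible alternations (total arm entries minus two) × 100. n = 10−12. Compared with 50% by univariate t test.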

[22] = tested on: Mus musculus; experiment: Toxicity in NMRI mouse assessed as induction of hyperactivity at 2 mg/kg, ip; format: organism-based; design: dose 2 mg/kg, route intraperitoneal; conditions: in vivo
Outline: (§4)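 Behavioural and neurological changes scored by standardized observation at 30 min, 3 h and 24 h against controls.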

[23] = tested on: Mus musculus; experiment: Toxicity in NMRI mouse assessed as induction of irritability at 2 mg/kg, ip; format: organism-based; design: dose 2 mg/kg, route intraperitoneal; conditions: in vivo; outline: as §4
[24] = tested on: Mus musculus; experiment: Toxicity in NMRI mouse assessed as induction of exophtalmy at 2 mg/kg, ip; format: organism-based; design: dose 2 mg/kg, route intraperitoneal; conditions: in vivo; outline: as §4
[25] = tested on: Mus musculus; experiment: Antiamnesic activity in NMRI mouse assessed as reversal of scopolamine-induced spontaneous alteration deficit at 0.1 mg/kg, ip co-administered with 0.3 mg/kg DPZ by Y maze test; format: functional, organism-based
Outline: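 Scopolamine 0.5 mg/kg given SC 30 min before the Y-maze test. The reference combination was 0.1 mg/kg IP (30 min before) plus DPZ 0.3 mg/kg SC (20 min before), in 0.9% NaCl vehicle. Percent spontaneous alternation = actual/(total arm entries − 2) × 100. Mean ± SD, n = 10–12, univariate t test versus 50%.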

Chain of Cholinesterase (Equus caballus) (P81908 whole entry): as the sequence (P81908 whole entry) above

COc1cc(N)c(Cl)cc1C(=O)CCC1CCN(CC2CCC2)CC1
inhibition [1]: 47%

COc1cc(N)c(Cl)cc1C(=O)NCC1CCN(CC2CCCCC2)CC1
inhibition [2]: 45% | pKi [3]: 8.65

COc1cc(N)c(Cl)cc1/C(CCC1CCN(CC2CCCCC2)CC1)=N/O
pKi [3]: 6.71

CO/N=C(\CCC1CCN(CC2CCCCC2)CC1)c1cc(Cl)c(N)cc1OC
pIC50 [4]: 5.13 | inhibition [2]: 33%

CN(C)CCCN1c2ccccc2Sc2ccc(Cl)cc21 [CHLORPROMAZINE]
Activity [5]: Toxic | Activity [6]: Toxic | Activity [7]: Toxic

COc1cc(N)c(Cl)cc1C(=O)CCC1CCN(CCC2CCCCC2)CC1
pIC50 [4]: 5.20

COc1cc2c(cc1OC)C(=O)C(CC1CCN(Cc3ccccc3)CC1)C2 (stereo not given)
Activity [8]: Active

COc1cc(N)c(Cl)cc1C(=O)CCC1CCN(CC2CCNCC2)CC1
inhibition [9]: 100% | Activity [10]: 20% | inhibition [11]: 69% | inhibition [1]: 26%

COc1cc(N)c(Cl)cc1C(=O)CCC1CCN(CC2CC2)CC1
pIC50 [4]: 5.18

COc1cc(N)c(Cl)cc1C(=O)CCC1CCN(Cc2ccncc2)CC1
pIC50 [12]: 6.92 | pKi [3]: 7.69 | inhibition [1]: 46%

COc1cc(N)c(Cl)cc1C(=O)CCC1CCN(Cc2cccnc2)CC1
pIC50 [4]: 5.04 | pIC50 [12]: 7.35 | pKi [3]: 7.69

COc1cc(N)c(Cl)cc1C(O)CCC1CCN(CC2CCCCC2)CC1 (stereo not given)
pIC50 [4]: 5.44 | pIC50 [12]: 5.99 | pKi [3]: 6.91

COc1cc(N)c(Cl)cc1C(=O)CCC1CCN(CC2CCCCCC2)CC1
inhibition [9]: 99% | pIC50 [4]: 5.40 | Activity [10]: 58% | inhibition [11]: 46%

COc1cc(N)c(Cl)cc1C(=O)CCC1CCN(Cc2ccccc2)CC1
inhibition [9]: 100% | pIC50 [4]: 5.74 | Activity [10]: 65% | inhibition [11]: 41% | pIC50 [12]: 8.07 | pKi [3]: 7.84

COc1cc(N)c(Cl)cc1C(=O)CCC1CCN(CC2CCCCC2)CC1
Activity [13]: Active | inhibition [9]: 100% | Emax [14]: 22.5% | pIC50 [4]: 5.45 | Activity [15]: Non-toxic | Activity [10]: 48.3% | LD50 [16]: 75 mg/kg | Activity [17]: Toxic | inhibition [11]: 73% | Activity [18]: Active | Activity [19]: Non-toxic | Activity [20]: Toxic | Activity [21]: Active

CC(N)Cc1ccccc1 (stereo not given) [AMPHETAMINE]
Activity [22]: Toxic | Activity [23]: Toxic | Activity [24]: Toxic

COc1cc(N)c(Cl)cc1C(=O)CCC1CCN(CC2CCCC2)CC1
inhibition [9]: 100% | pIC50 [4]: 5.16 | Activity [10]: 48% | inhibition [11]: 58%

CCCCN1CCC(CCC(=O)c2cc(Cl)c(N)cc2OC)CC1
Activity [25]: Active | pIC50 [12]: 6.39 | pKi [3]: 8.03

COc1cc(N)c(Cl)cc1C(=O)OCC1CCN(CC2CCCCC2)CC1
pIC50 [4]: 5.39

COc1cc(N)c(Cl)cc1C(=O)CCC1CCN(CC2CCCCC2C)CC1 (stereo not given)
pIC50 [4]: 5.36

Source: ChEMBL document CHEMBL3414476, “Novel multitarget-directed ligands (MTDLs) with acetylcholinesterase (AChE) inhibitory and serotonergic subtype 4 receptor (5-HT4R) agonist activities as potential agents against Alzheimer's disease: the design of donecopride” (J Med Chem, 2015)
